MrgX1 allo act – allosterically activates human MrgX1 receptor signaling; Q96LB2; MrgX1-HEK293, Fluo-4 calcium flux, FDSS; stronger effect = higher value; B-score at 10 µM; 310,000 compounds, 0.63% hits;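 active = plate-corrected calcium response at least 3 library SD above typical, normal starting fluorescence, not activating the receptor alone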;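 also: compound read alongside a low EC10 to EC30 dose of BAM8-22 agonist; peak minus trough fluorescence over baseline measured at the second addition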
Target sequence (Q96LB2 whole entry, looked up): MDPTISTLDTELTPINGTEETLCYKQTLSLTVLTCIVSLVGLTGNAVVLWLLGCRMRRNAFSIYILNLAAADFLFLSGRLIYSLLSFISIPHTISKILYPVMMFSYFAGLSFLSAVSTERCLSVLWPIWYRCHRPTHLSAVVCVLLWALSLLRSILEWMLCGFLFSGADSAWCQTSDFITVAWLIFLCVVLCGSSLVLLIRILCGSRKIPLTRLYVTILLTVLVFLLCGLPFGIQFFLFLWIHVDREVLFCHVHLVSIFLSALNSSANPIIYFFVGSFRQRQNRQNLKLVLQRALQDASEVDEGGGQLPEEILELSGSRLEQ
Hep lipid drop – modulators of hepatic lipid droplet formation | AML12 mouse hepatocytes, oleate lipid droplets, BODIPY imaging | inhibition, % at 6.5 µM | 240,000 compounds, 0.4% hits;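 active = lipid droplet intensity inhibited by at least 50%, with more than 500 cells counted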
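Assay system: AML12 hepatocytes (mouse); Probe or stimulus: oleic acid at 100 µM to induce lipid droplet formation; Dosing: compound at 6.5 µM only; Schedule: compound with oleate, overnight; Detection: fluorescence imaging, 20x objective, two fields per well; Measure: % inhibition of lipid droplet signal.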
RGS4 pot – potentiators or activators of RGS4; 310,000 compounds, 0.92% hits; B-score at 10 µM; HEK293 M3R/inducible RGS4, carbachol calcium flux Fluo4; stronger effect = lower value;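 active = B-score of the integrated calcium signal more than 4 SD below the library mean, with starting fluorescence not abnormally high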;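 also: negative B-score means reduced calcium response which marks RGS4 activation or potentiation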
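test system = HEK293 cells with stable M3R and inducible RGS4 | schedule = recording 10 s baseline at 1 Hz, 100 s post-agonist | technique = Fluo4-AM (2 µM) calcium-flux fluorescence, kinetic read | measure = Agonist-evoked peak-minus-minimum fluorescence over baseline, integrated ratio, B score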
MrgX1 ag – agonists of human MrgX1 receptor | B-score at 10 µM | MrgX1-HEK293 cells, Fluo-4 calcium fluorescence, agonist mode; stronger effect = higher value | Q96LB2 | 310,000 compounds, 0.44% hits | AID 588627;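 active = calcium response B-score plate-corrected fluorescence ratio at least 3 library SD, with starting fluorescence B-score inside 5 SD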
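System: HEK293 cells stably expressing human MrgX1 receptor; Dosing: test compound in the initial addition of three; Schedule: overnight plating, then 30 min 37 °C plus 30 min room-temperature dye loading; Detection: kinetic calcium dye fluorescence, Fluo-4 NW; Controls: per-plate positive and negative controls for Z′ factor.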
RGS4 block – human RGS4 inhibition; 310,000 compounds, 0.45% hits; HEK293 M3R/RGS4 inducible, Fluo-4 calcium flux; stronger effect = higher value; triggered by carbachol at its EC20; B-score at 10 µM; AID 463165;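 active = B-score, a plate-corrected calcium signal, over three deviations above library mean, with baseline fluorescence within five deviations of library mean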;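 also: RGS4 expression induced by doxycycline in cells with stable M3 receptor; B-score is computed from the integrated fluorescence ratio over baseline after carbachol; higher B-score means a larger calcium signal and so more RGS4 inhibition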
Target sequence (P49798 whole entry, looked up): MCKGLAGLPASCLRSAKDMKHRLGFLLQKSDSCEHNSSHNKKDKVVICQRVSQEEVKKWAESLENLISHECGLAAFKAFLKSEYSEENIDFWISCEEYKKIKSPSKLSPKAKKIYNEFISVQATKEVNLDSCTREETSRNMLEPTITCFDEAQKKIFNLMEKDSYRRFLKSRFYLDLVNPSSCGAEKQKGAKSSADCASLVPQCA
MrgX1 antagonist – blocks BAM8-22 activation of human MrgX1 receptor; B-score at 10 µM; 310,000 compounds, 1.3% hits; AID 588676; MRGX1-HEK293 calcium flux, Fluo-4, BAM8-22 antagonism; stronger effect = lower value;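 active = calcium-response B-score plate-corrected more than 3 library SD below zero, starting fluorescence within 5 deviations, no agonist response on first addition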;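 also: peak minus trough fluorescence over baseline after final BAM8-22 challenge near maximal dose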
MrgX1 PAM conf – confirmation of human MrgX1 receptor positive allosteric modulators; 1,200 compounds, 13% hits; MrgX1-HEK293, Fluo-4 calcium fluorescence, FDSS; activation (ratio percentage), % at 10 µM; AID 602413; shares compounds with MrgX1 allo act;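 active = ratio at least 3 SD above the weak peptide control, stable starting fluorescence, no direct agonism earlier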;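 also: compound followed by low BAM8-22 agonist challenge near EC20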
HEK293 Ca flux – activity in parental HEK293 cells lacking MrgX1; Fluo-4 calcium fluorescence, FDSS; shares compounds with MrgX1 antagonist; fluorescence ratio F(max-min)/F0 at 10 µM; 4,000 compounds, 2% hits;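 active = duplicate-averaged calcium fluorescence ratio at least three times the standard deviation of buffer wells, a nonspecific response in parental cells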
HEK293 Ca counter – counter-screen for MrgX1 allosteric activators: effect in parental HEK293 cells; shares compounds with MrgX1 antagonist; parental HEK293 calcium flux, Fluo-4 fluorescence ratio; stronger effect = higher value; fluorescence ratio F(max-min)/F0 at 10 µM; 4,000 compounds, 0.4% hits; AID 624114;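 active = calcium fluorescence ratio, averaged over duplicates, at least 3 SD of the buffer-well ratio, meaning a nonspecific response in receptor-free cells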;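 also: untransfected parental HEK293 lacking MrgX1 used as counterscreen for MrgX1 allosteric activators; fluorescence change taken during the second addition on a kinetic imager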
HEK293 Ca cntr2 – MrgX1 activator counter-screen hit in parental HEK293 cells. shares compounds with MrgX1 antagonist. Fluo-4 calcium fluorescence (FDSS); stronger effect = higher value. fluorescence ratio F(max-min)/F0 at 10 µM. 4,000 compounds, 8.7% hits. AID 624115;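 active = calcium fluorescence ratio at least three times the spread of buffer wells, meaning a non-specific response in parental cells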
A number is an active result; - = inactive; . = not tested or not shown. Hits are enriched below; roughly 3.8% of the tested compounds scored in any of these assays.

SMILES	MrgX1 allo act	Hep lipid drop	RGS4 pot	MrgX1 ag	RGS4 block	MrgX1 antagonist	MrgX1 PAM conf	HEK293 Ca flux	HEK293 Ca counter	HEK293 Ca cntr2
O=C(Cn1c2c(c(-c3ccccc3Cl)cc1=O)CCC2)NCCCN1CCOCC1	-	-	-	-	-	-	.	.	.	.
CC(c1ccccc1)C1C(C#N)=C(N)OC2=C1C(=O)CC(C)(C)C2 (stereo not drawn)	-	.	-	-	-	-	.	.	.	.
CN1CCN(c2ccc(NC(=O)C(C)(c3ccccc3)c3ccccc3)cc2)CC1	-	-	-	-	-	-	.	.	.	.
Cc1nn(C(=O)c2cccs2)c(N)c1-c1ccccc1	9.31	-	-	-	-	-	-	-	-	-
CC1CCN(c2ccc(-c3cccs3)nn2)CC1	-	-	-	-	-	-	.	.	.	.
COc1cccc(CN(C(=O)c2cccs2)C2CCS(=O)(=O)C2)c1 (stereo not drawn)	-	-	-	-	-	-	.	.	.	.
Cc1ccc(S(=O)(=O)NC(=S)NC2CCCCC2)cc1	10	-	-	-	-	-	-	-	-	-
CCCCCN1CC(=O)N2C(C)c3[nH]c4ccccc4c3C[C@H]2C1=O (stereo partly drawn)	13.7	-	-	-	-	-	-	-	-	-
O=C(CSc1ccc(Cl)cc1)Nc1ccc(-c2nc3ccccc3[nH]2)cc1	-	-	-	-	-	-	.	.	.	.
O=C(Cn1c(CN2CCCCC2)nc2ccccc2c1=O)NCc1ccco1	-	.	-	-	-	-	.	.	.	.
COC(=O)c1ccccc1NC(=O)c1ccccc1N(C)S(C)(=O)=O	10.3	-	-	-	-	-	-	-	-	-
Cc1cccc(C)c1NC1=NC(=S)N(c2ccc(C(=O)O)cc2)C12CCCCC2	7.2	-	-	-	-	-	-	-	-	-
COc1ccc(-c2noc3c2-c2nc(-c4ccc(Cl)cc4)sc2CC3)cc1	-	-	-	-	-	-	.	.	.	.
O=c1c2ccccc2nc(CSc2nnnn2-c2ccccc2)n1-c1ccccc1Cl	-	-	-	-	-	-	.	.	.	.
Cc1ccc2[nH]cc(C(=O)CCl)c2c1	7.39	-	-	-	-	-	-	-	-	-
Cc1cccc(-c2csc(N)c2C(=O)OC(C)C)c1	8.14	-	-	-	-	-	-	-	-	-
O=C(COC(=O)c1cc(Br)ccc1Cl)NC1CCCC1	7.99	-	-	-	-	-	-	-	-	-
Cc1ccc(-c2csc(N=C(N)N)n2)cc1	6.98	-	-	-	-	-	-	-	-	-
COc1ccc(/C=N/OC(=O)c2ccc(Cl)cc2)c(Cl)c1OC	-	-	-	-	-	-	.	.	.	.
COc1ccc(Nc2cccc3ccccc23)cc1	21.1	.	-	-	-	-	-	-	-	-
Cc1ccc(C)c(N2C(=O)c3cc(N4CCOCC4)c([N+](=O)[O-])cc3C2=O)c1	-	-	-	-	-	-	.	.	.	.
Oc1ccc(-c2csc(Nc3ncccn3)n2)cc1	-	-	-	-	-	-	.	.	.	.
CCOC(=O)N1CCC(=NNC(=O)Cn2ccc(C(F)(F)F)n2)CC1	-	-	-	-	-	-	.	.	.	.
Cc1cc(C)cc(NC(=O)Nc2ccc3c(c2)N(C)C(=O)CS3)c1	-	.	-	-	-	-	.	.	.	.
CNc1c([N+](=O)[O-])cnn1-c1cccc(Cl)n1	-	-	-	-	-	-	.	.	.	.
SMILES	MrgX1 allo act	Hep lipid drop	RGS4 pot	MrgX1 ag	RGS4 block	MrgX1 antagonist	MrgX1 PAM conf	HEK293 Ca flux	HEK293 Ca counter	HEK293 Ca cntr2
O=C(O)c1ccccc1C(=O)Nn1cnnc1	-	-	-	-	-	-	.	.	.	.
C=CCN(CC=C)S(=O)(=O)c1ccc2nc(NC(=O)C(C)C)sc2c1	21	-	.	-	.	-	-	-	-	-
CSc1ccc(S(=O)(=O)N(C)Cc2ccccc2)cc1	-	-	-	-	-	-	.	.	.	.
Cc1cccc(S(=O)(=O)Nc2cccc3c2C(=O)c2ccccc2-3)c1	14.9	-	-	-	-	-	-	-	-	46.8
c1ccc2nc(-c3ccc(-n4ccnc4)cc3)ccc2c1	8.92	-	-	-	-	-	-	-	-	-
O=C(C1CCCN(S(=O)(=O)c2cccs2)C1)N1CCc2ccccc2C1 (stereo not drawn)	9.63	-	-	-	-	-	-	-	-	-
Cc1cccc2nc3ccccc3nc12	9.32	-	-	-	-	-	-	-	-	-
CCOC(=O)C1=C(C)NC(=O)CC1c1cc(OC)c(OC)cc1Br (stereo not drawn)	15	-	-	-	-	-	-	-	-	-
CC12COC3(C(N)=O)CC1CCC32C (stereo not drawn)	-	-	-	-	-	-	.	.	.	.
Cc1ccc(Nc2nc3ccccc3s2)c(C)c1	7.01	-	-	-	-	-	-	-	-	-
CN(c1cccc(NC(=O)COc2ccc(Cl)cc2Cl)c1)S(C)(=O)=O	-	-	-	-	-	-	.	.	.	.
COC1(c2cc(-c3ccccc3)nc(N)n2)CCCCC1	30.7	.	-	-	-	-	28.4%	-	-	-
O=C(c1ccc(Cl)cc1)C1CCCN(Cc2cccn2-c2cccnc2)C1 (stereo not drawn)	7.5	-	-	-	-	-	-	-	-	-
Nc1cc(Cl)ccc1Oc1ccccc1	20.4	.	-	-	-	-	-	-	-	-
COc1ccc(/C=C2/C(=N)N3C(=NC2=O)Sc2cc(S(C)(=O)=O)ccc23)cc1OC	37.1	-	-	-	-	-	17.4%	-	-	-
CCc1ccc([C@@H]2CC=C(C(=O)O)[C@H](c3ccc(Cl)cc3)N2S(=O)(=O)c2ccc(C)cc2)cc1	-	.	.	-	.	-	.	.	.	.

High-throughput results deposited in PubChem BioAssay by several laboratories.
